Laboratory results taken from PubChem BioAssay AID2520 (Sanford-Burnham Center for Chemical Genomics, 2010).
Screen size: about 330,000 compounds; about 350 (0.11%) were called active. This is one part of a sample in which actives are shown more often than they occur.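 How the source made its calls: active means activation more than six SD over the plate average, tested at 20 µM; inactive means the rest.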

Each molecule was assayed against Apelin receptor (Homo sapiens) (UniProt P35414) (assay: agonists of human apelin receptor APJ, primary screen, CHO-K1 cells, PathHunter beta-arrestin, luminescence (AID 2520)). Settings: at 20 µM, stronger effect = higher value, 0% DMSO wells, 100% apelin.
Chain of Apelin receptor (Homo sapiens) (P35414 whole entry, looked up, the tested form may be a part): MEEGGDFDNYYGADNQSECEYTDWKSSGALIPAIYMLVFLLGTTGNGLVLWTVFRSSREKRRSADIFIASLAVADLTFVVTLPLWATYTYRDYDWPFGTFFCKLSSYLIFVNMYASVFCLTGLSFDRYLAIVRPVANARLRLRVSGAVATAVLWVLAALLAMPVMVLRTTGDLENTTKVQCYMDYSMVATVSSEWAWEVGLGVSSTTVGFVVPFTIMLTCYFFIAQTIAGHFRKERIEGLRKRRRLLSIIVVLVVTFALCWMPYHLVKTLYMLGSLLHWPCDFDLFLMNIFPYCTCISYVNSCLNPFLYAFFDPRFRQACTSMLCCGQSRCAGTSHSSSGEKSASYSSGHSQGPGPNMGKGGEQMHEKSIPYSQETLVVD
Method in brief: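 Assay system: engineered CHO-K1 APJ arrestin reporter cells; Amount: 1000 CHO-K1 reporter cells seeded per well; Dosing: one dose, 20 µM compound, 1% DMSO; Times: compound stimulation 90 min at 25 °C, detection 60 min; Measured by: luminescent beta-gal fragment complementation, chemiluminescent substrate; Read-out: APJ–arrestin association signal; Controls: DMSO vs Apelin-13 10 nM.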

Row | Structure (SMILES) | activation
1 | Cc1ccc(N(C(=O)Cc2cccs2)C2C=CS(=O)(=O)C2)cc1Cl (stereo unspecified) | -2.42% (inactive)
2 | C=CCOc1ccccc1NC(=O)CN1C(=O)CNC1=O | -2.49% (inactive)
3 | O=C(N/N=C\C1CC=CCC1)c1ccc(Br)o1 (stereo unspecified) | 8.95% (inactive)
4 | O=C(C1CC(=O)N(C2CCCC2)C1)N1CCN(c2cccc(C(F)(F)F)c2)CC1 (stereo unspecified) | 5.77% (inactive)
5 | Cn1c(CC(=O)Nc2ccc(F)cc2)nnc1SCC(=O)NC1CCCCC1 | -3.67% (inactive)
6 | CCCCn1nnnc1NCc1cc(OC)c(OC)c(OC)c1 | -4.13% (inactive)
7 | NC(=O)CN1CCCC1c1ccc2c(c1)OCCO2 (stereo unspecified) | 0.777% (inactive)
8 | CN1CCC(=O)N([C@H](CO)Cc2ccccc2)CC1 | -1.16% (inactive)
9 | Cc1cccc2cc(CN(Cc3cccs3)C(=S)NCc3ccco3)c(=O)[nH]c12 | -1.92% (inactive)
10 | CCCn1c(=S)[nH]c2ccc(C(F)(F)F)cc21 | 0.385% (inactive)
11 | O=C(c1cnn2ccccc12)N1CCc2ccccc21 | -0.0654% (inactive)
12 | CC(=O)N1c2ccc(S(=O)(=O)N3CCCC(C(=O)Nc4cccc(Cl)c4)C3)cc2CC1C (stereo unspecified) | -0.333% (inactive)
13 | O=C(CSc1nc(Nc2ccccc2)nc(N2CCOCC2)n1)Nc1cc(Cl)ccc1O | 40.8% (active)
14 | O=C(O)C1CCCN1S(=O)(=O)c1ccc(Br)cc1 (stereo unspecified) | -2.7% (inactive)
15 | CCc1ccc(CN(C)C(=O)CCc2nnc(-c3ccc(-c4ccccc4)cc3)o2)nc1 | -3.94% (inactive)
16 | FC(F)(F)c1ccc(CN2C[C@@H]3C(c4ccccc4)C4(c5ccccc5)CC3(C4)[C@H]2c2ccccc2)cc1 (stereo partly specified) | -0.566% (inactive)
17 | CCOc1cc2[nH]c(=S)n(CCCN3CCCC3=O)c(=O)c2cc1OCC | 23.3% (active)
18 | CCOC(=O)C1C(c2ccc(OC)c(OC)c2)c2c([nH][nH]c2=O)CC1(C)O (stereo unspecified) | 0.0386% (inactive)
19 | Cc1ccsc1C(=O)OCC(=O)Nc1cccc(F)c1 | -4.87% (inactive)
20 | CN1CCN(c2ncc3c(n2)CC(c2ccccc2F)CC3=O)CC1 (stereo unspecified) | -2.83% (inactive)
21 | Cc1ccccc1/[N+]([O-])=C/c1ccncc1 | 1.01% (inactive)
22 | CC(=O)Nc1ccc(Sc2ccccc2C(=O)N2CCCC2)cn1 | -0.519% (inactive)
23 | COc1ccc(N(CCC#N)S(=O)(=O)c2ccc(Cl)cc2)cc1 | -5.53% (inactive)

Row | Structure (SMILES) | activation
24 | CCC(=O)Nc1c(C)n[nH]c1C | -0.823% (inactive)
25 | CN(CCC1CCOCC1)Cc1cn[nH]c1-c1ccc(-c2ccccc2)cc1 | -3.69% (inactive)
26 | O=C1CCC(=O)N1c1ccc(NCCc2ccccc2F)c([N+](=O)[O-])c1 | -3.51% (inactive)
27 | Cc1n[nH]c(=O)n1-c1ccc(Oc2ccccc2)cc1 | -4.14% (inactive)
28 | O=C1C=CC(=O)N1c1ccc(N2CCCCC2)cc1 | -5.18% (inactive)
29 | CN(C)S(=O)(=O)c1ccc(N/C=C(\[N+](=O)[O-])S(=O)(=O)c2ccccc2)cc1 | -4.82% (inactive)
30 | CCOc1ccc(/C=C/C(=O)N(CC)CC(=O)NCc2cccs2)cc1OC | 8.54% (inactive)
31 | CCCCNC(=O)c1ccccc1NC(=O)C1=C(C)OCCS1 | 0.515% (inactive)
32 | Cc1c(Cl)c([N+](=O)[O-])nn1Cc1ccc(C(=O)N/N=C\c2cc(Cl)ccc2O)o1 | 1.67% (inactive)
33 | CSc1ncc(C(=O)Nc2ccc(C)cc2C)c(C)n1 | -0.333% (inactive)
34 | O=S(=O)([N-]c1nc2ccccc2nc1-[n+]1ccc(Cc2ccccc2)cc1)c1ccc(Br)s1 | 3.3% (inactive)
35 | CC(=O)NCC(=O)N1CCC(n2nccc2NC(=O)CCCc2ccccc2)CC1 | -2.51% (inactive)
36 | c1ccc(C2CCC(N3CCC(N4CCCCC4)CC3)CC2)cc1 (stereo unspecified) | -3.04% (inactive)
37 | Cc1ccccc1NC(=O)CSc1nc2ccc(Nc3nc(N4CCOCC4)nc(N4CCOCC4)n3)cc2s1 | 8.35% (inactive)
38 | CC(=O)NC(=S)Nc1ccc(NC(=O)c2cccnc2)cc1 | 3.75% (inactive)
39 | CC(=O)N1CCCc2cc(S(=O)(=O)N3CCCC(C(=O)N4CCN(c5cccc(Cl)c5)CC4)C3)ccc21 (stereo unspecified) | 19.6% (active)
40 | Cc1cc(C)nc(SCc2nnc(SCC(=O)Nc3ncc(C)s3)n2Cc2ccco2)n1 | -3.79% (inactive)
41 | Cc1cc(NS(=O)(=O)c2ccc(NC(=O)c3cccnc3)cc2)nc(C)n1 | 1.41% (inactive)
42 | Cc1ccnc(SCCn2c(N(C)Cc3ccccc3)nc3c2c(=O)n(C)c(=O)n3C)n1 | -0.694% (inactive)
43 | O=Cc1ccc(OCc2cn3ccccc3n2)cc1 | -1.42% (inactive)
44 | Brc1ccc(CN2CC[C@H]3C=CCc4cccc(c43)C2)cc1 | -1.27% (inactive)
45 | CN(CC(=O)NCCc1ccc(S(N)(=O)=O)cc1)CC(=O)Nc1ccc(Cl)cc1 | -2.04% (inactive)
46 | O=C(COC(=O)C12CC3CC(CC(O)(C3)C1)C2)NC12CC3CC(CC(C3)C1)C2 | -1.34% (inactive)

Row | Structure (SMILES) | activation
47 | CCN1CCN(C(=O)CCN2C(=O)c3ccccc3C2=O)CC1 | -1.85% (inactive)
48 | Cc1nc(N2CCOCC2)nc2c1CCCC2 | 0.237% (inactive)
49 | CN1CCN(CCCCOc2ccccc2-c2ccccc2)CC1 | 3.27% (inactive)
50 | CCN1CCN(C(C(=O)NC2CCCC2)c2cc3c(cc2[N+](=O)[O-])OCO3)CC1 (stereo unspecified) | 9.21% (inactive)
51 | COc1ccc(C)cc1NC(=O)CSc1nnc(CC(=O)Nc2ccccc2F)n1C | -3.35% (inactive)
52 | COc1ccc(NC(=O)CSc2nncc(=O)n2N)cc1OC | -6.25% (inactive)
53 | COC(=O)C1C(=O)CC(C)(O)C(C(=O)OC)C1c1ccc2c(c1)OCO2 (stereo unspecified) | 2.74% (inactive)
54 | CCCCCCc1cc2cc(-c3nnc(-c4ccccc4)o3)c(=O)oc2cc1O | 30.8% (active)
55 | N#Cc1cccc(NC(=O)COC(=O)c2ccccc2C(=O)c2ccc(Cl)c([N+](=O)[O-])c2)c1 | -0.51% (inactive)
56 | COc1cc2c(cc1OC)C(=O)NCC(C)(C)O2 | -0.328% (inactive)
57 | O=C(Nc1ccc(Cl)cc1)c1cc2nc(C3CC3)cc(C(F)(F)F)n2n1 | -4.3% (inactive)
58 | CCN1CN(Cc2ccccc2)CNC1=S | -0.233% (inactive)
59 | CC1=C/C(=N\OS(=O)(=O)c2ccccc2)C=CC1=O | 40.6% (active)
60 | Cc1cc(C(=O)OCC(=O)N2C(C)CCCC2C)c2ccccc2n1 (stereo unspecified) | -2.15% (inactive)
61 | Nc1nc(-c2sc3nc4c(cc3c2N)CCCC4)nc(N2CCOCC2)n1 | 12.3% (active)
62 | CSc1cccc(NC(=S)N(C(C)C)C(C)c2ccccn2)c1 (stereo unspecified) | 1.84% (inactive)
63 | CN1C(=O)c2ccccc2C(C(=O)NCCCN2CCCC2)C1c1c[nH]c2ccccc12 (stereo unspecified) | -1.97% (inactive)
64 | CSc1nccc(NC(=O)c2ccc(C(C)(C)C)cc2)n1 | 1.31% (inactive)
65 | COc1ccc(NC(=O)CC(NC(C)c2ccccc2)C(=O)O)cc1 (stereo unspecified) | -1.25% (inactive)
66 | CN1CCN(S(=O)(=O)c2ccc(Nc3ccc(F)cc3)nc2)CC1 | 7.91% (inactive)
67 | CC(C(=O)Nc1ccc(F)c(F)c1F)N1CCCCCC1 (stereo unspecified) | -3.77% (inactive)
68 | Cc1cccc(NC(=O)c2sc3nc(N4CCOCC4)c4c(c3c2N)CCCC4)c1 | -11.8% (inactive)
69 | O=c1ccc(-c2ccc(S(=O)(=O)Nc3ccccc3)o2)n[nH]1 | 2.43% (inactive)

Row | Structure (SMILES) | activation
70 | COc1ccc2c(c1)N(C)/C(=C1/SC(=S)N(NC(C)=O)C1=O)S2 | -1.51% (inactive)
71 | CCCN(c1ccc(C(C)C)cc1)S(=O)(=O)c1c(C)[nH]c(=O)[nH]c1=O | -2.76% (inactive)
72 | COc1cccc(N(CC(=O)NC2CCCC2)C(=O)Cn2nnc(-c3ccc(C)o3)n2)c1 | 2.12% (inactive)
73 | Cc1ccnc(NC(=O)CCC(=O)N(CC(=O)NCCc2ccccc2)Cc2cccs2)c1 | -3.93% (inactive)
74 | COCn1c(C(O)c2ccccc2)cc2ccccc21 (stereo unspecified) | -2.04% (inactive)
75 | CN(CCc1ccccn1)C(=O)c1ccc(OC2CCN(Cc3ccccn3)CC2)cc1 | -8.78% (inactive)
76 | CCOC(=O)C1=C(CC)OC(N)=C(C#N)C1c1ccc(F)cc1F (stereo unspecified) | -3.78% (inactive)
77 | Cc1noc(C)c1C(=O)NCC1COc2ccccc2O1 (stereo unspecified) | -2.37% (inactive)
78 | O=C(Nc1nnc(C2CC2)s1)C1=NN(C2CCS(=O)(=O)C2)C(=O)CC1 (stereo unspecified) | -2.11% (inactive)
79 | Cc1ccc2c(c1)NCC(C(=O)NC1CCC(C)CC1)O2 (stereo unspecified) | -1.38% (inactive)
80 | COc1ccccc1CNC(=O)CN1CCC(n2cnc3cc(F)ccc32)CC1 | -0.106% (inactive)
81 | CCN1C(=O)c2cccc3c(S(=O)(=O)Nc4ccccc4O)ccc1c23 | 2.45% (inactive)
82 | Cc1cc(C)c2[nH]c(=O)c(CN(Cc3ccccc3)C(=S)NCCCN(C)C)cc2c1 | 20.2% (active)
83 | CCc1ccc(CN2C(=O)c3ccccc3C2C(=O)NCC2CCCO2)cc1 (stereo unspecified) | 1.09% (inactive)
84 | O=C(O)c1cccc2c1C(=O)N(C1CCCCC1)C2 | -1.33% (inactive)
85 | COc1ccc(C)cc1N(CC(=O)NC(C)c1ccccc1)S(C)(=O)=O (stereo unspecified) | -1.79% (inactive)
86 | CCCc1nc(N2CCN(C)CC2)c2sc(=S)n(-c3ccccc3)c2n1 | -2.45% (inactive)
87 | COc1ccc(CNS(=O)(=O)c2cc(-c3cc(C)no3)ccc2C(C)C)cc1 | 0.556% (inactive)
88 | COCC(=O)Nc1cc(C(=O)OC)cc(C(=O)OC)c1 | -0.719% (inactive)
89 | O=C(OCCN1C(=O)c2ccccc2C1=O)Oc1ccccc1 | -1.77% (inactive)
90 | Cc1nn(CC(=O)NC2CCCCC2)c(=O)c2cccn12 | -3.35% (inactive)
91 | Cc1ccccc1-n1nnc2c(=O)oc3ccccc3c21 | 10.2% (active)
